Source: ChEMBL document CHEMBL1133659, “3,4-dihydro-2(1H)-quinolinone as a novel antidepressant drug: synthesis and pharmacology of 1-[3-[4-(3-chlorophenyl)-1-piperazinyl]propyl]-3,4- dihydro-5-methoxy-2(1H)-quinolinone and its derivatives” (J Med Chem, 2000)

What was measured:
[1] = target: T1, Sigma non-opioid intracellular receptor 1 (Rattus norvegicus, UniProt Q9R0C9); assay: Binding affinity for sigma receptor was evaluated by the inhibitory effect on [3H]DTG to rat whole brain membranes; format: cell membranes
Method in brief: (§1)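 Bound ligand collected by filtration onto PEI-soaked filters and counted by scintillation; nonspecific binding defined with haloperidol. IC50 by nonlinear least-squares fit; mean ± SE of three experiments, or a single experiment where no SE is given.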

[2] = species on record: Mus musculus; assay: Effect on the sleeping time of mice before halothane load (control group); format: functional
Method in brief: (§2)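 Groups of 10 mice received compound orally 1 h before testing, at 100 mg/kg unless another dose is noted. Vehicle was 0.5% gum arabic in 0.9% saline, and controls received vehicle alone. Mice were exposed to 4% halothane in air at 2 L/min. Sleeping time ran from loss to recovery of righting reflex (mean ± SE s), expressed as % of control. Two-tailed t-test was used.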

[3] = tested on: Mus musculus; assay: Effect on the sleeping time of mice anesthetized with halothane (treated group); format: functional; method in brief: as §2
[4] = species on record: Mus musculus; assay: Effect on recovery time for coma induced in mice by cerebral concussion (treated group); format: functional
Method in brief: (§3)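 Groups of 10 mice received compound orally 1 h before head concussion, at 100 mg/kg unless another dose is noted. Vehicle was 0.5% gum arabic in saline, and controls received vehicle alone. The read-out was time to reappearance of the righting reflex (mean ± SE s), expressed as % of control. Two-tailed t-test was used.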

[5] = species on record: Mus musculus; assay: Effect on recovery time for coma induced in mice by cerebral concussion (control group); format: functional; method in brief: as §3
[6] = tested on: Mus musculus; assay: Effect on Immobility Time in the Forced-Swimming Test in Mice at the dose of 0 mg/kg po; format: functional
Method in brief: (§4)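 Mice, 8 per group. Dosing was oral, either as a single dose 1 h before testing on day 2 or repeated once daily for 4 days. Each mouse swam 6 min in a cylinder with 6 cm of water at 22-23 °C, and immobility was scored over the last 4 min. Results are mean ± SE seconds and % of control, analysed by one-way ANOVA with Dunnett's test.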

[7] = tested on: Mus musculus; assay: Effect on Immobility Time in the Forced-Swimming Test in Mice at the dose of 10 mg/kg po; format: functional; method in brief: as §4
[8] = tested on: Mus musculus; assay: Effect on Immobility Time in the Forced-Swimming Test in Mice at the dose of 1 mg/kg po; format: functional; method in brief: as §4
[9] = target: T1, Sigma non-opioid intracellular receptor 1; assay: Binding affinity for sigma receptor was evaluated by the inhibitory effect on [3H]DTG to rat whole brain membranes.; format: functional, cell membranes; method in brief: as §1
[10] = tested on: Mus musculus; assay: Effect on the sleeping time of mice anesthetized with halothane (treated group) (p <0.01); format: functional; method in brief: as §2
[11] = tested on: Mus musculus; assay: Effect on Immobility Time in the Forced-Swimming Test in Mice at the dose of 10 mg/kg po for repeated administration; format: functional; method in brief: as §4
[12] = tested on: Mus musculus; assay: Effect on Immobility Time in the Forced-Swimming Test in Mice at the dose of 10 mg/kg po for single administration; format: functional; method in brief: as §4
[13] = tested on: Mus musculus; assay: Effect on Immobility Time in the Forced-Swimming Test in Mice at the dose of 30 mg/kg po for single administration; format: functional; method in brief: as §4
[14] = tested on: Mus musculus; assay: Effect on Immobility Time in the Forced-Swimming Test in Mice at the dose of 30 mg/kg po for repeated administration; format: functional; method in brief: as §4
[15] = tested on: Mus musculus; assay: Effect on Immobility Time in the Forced-Swimming Test in Mice at the dose of 0 mg/kg po for single administration; format: functional; method in brief: as §4
[16] = tested on: Mus musculus; assay: Effect on Immobility Time in the Forced-Swimming Test in Mice at the dose of 0 mg/kg po for repeated administration; format: functional; method in brief: as §4

T1 sequence (Q9R0C9 whole entry): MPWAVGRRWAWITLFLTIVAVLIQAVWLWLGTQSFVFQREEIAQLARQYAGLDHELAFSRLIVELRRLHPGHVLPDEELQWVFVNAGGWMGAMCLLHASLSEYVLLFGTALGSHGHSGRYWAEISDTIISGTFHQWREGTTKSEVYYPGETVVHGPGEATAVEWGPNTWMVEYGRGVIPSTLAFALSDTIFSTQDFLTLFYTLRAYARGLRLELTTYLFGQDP

| SMILES | IC50 [1] [nM] | Sleeping time [2] [s] | Sleeping time [3] [s] | RRT [4] [s] | RRT [5] [s] | further results |
| --- | --- | --- | --- | --- | --- | --- |
| CCCOc1cccc(N2CCN(CCCN3C(=O)CCc4c(Cl)cccc43)CC2)c1 | 370 | 465 | 393 |  |  |  |
| O=C1CCc2c(Cl)cccc2N1CCCN1CCN(c2cccc(Cl)c2)CC1 |  | 548 | 677 |  |  |  |
| CC(C)=CCN1CC[C@@]2(C)c3cc(O)ccc3C[C@@H]1[C@@H]2C |  | 549 | <370 | <72 | 170 |  |
| COc1cccc2c1ccc(=O)n2CCCN1CCN(c2cccc(Cl)c2)CC1 | 980 |  |  | 131 | 122 |  |
| C[C@@H]1CN(CCCn2c3ccccc3c3ccccc32)C[C@H](C)N1 [RIMCAZOLE] |  | 482 | 490 | 115 | 131 |  |
| COc1cccc(N2CCN(CC(=O)NC3c4c(O)c(C)cc(C)c4CC3(C)C)CC2)c1 (stereo not given) | > 15000 | 625 | <373 | <54 | 210 | Time [6]: 120 s; Time [7]: 123 s; Time [8]: 119 s |
| O=C(Oc1ccc2c(c1)CCC(=O)N2CCCN1CCN(c2ccccc2)CC1)c1ccccc1 |  | 561 | <1097 |  |  | IC50 [9]: > 10000 nM |
| CCOc1cccc2c1CCC(=O)N2CCCN1CCN(c2cccc(Cl)c2)CC1 | 870 | 353 | <238 | <31 | 113 |  |
| COc1cccc(N2CCN(CCCN3C(=O)CCc4c(Cl)cccc43)CC2)c1 | 130 | 548 | <277 | <36 | 132 |  |
| CC(C)Oc1cccc2c1CCC(=O)N2CCCN1CCN(c2cccc(Cl)c2)CC1 |  | 353 | 304 |  |  |  |
| CN1C(=O)CN=C(c2ccccc2)c2cc(Cl)ccc21 [DIAZEPAM] |  | 245 | <709 |  |  |  |
| COc1cccc2c1CCC(=O)N2CCCN1CCN(c2cccc(Br)c2)CC1 | 420 | 498 | <267 | <61 | 136 |  |
| Nc1cccc2c1CCC(=O)N2CCCN1CCN(c2cccc(Cl)c2)CC1 |  |  |  | 129 | 128 |  |
| COc1cccc2c1CCC(=O)N2CCN1CCN(c2cccc(Cl)c2)CC1 |  | 498 | 676 |  |  |  |
| Br.O=C1CCc2c(Cl)cccc2N1CCCN1CCN(c2cccc(O)c2)CC1 | 240 | 564 | 529 |  |  |  |
| O=C1CCc2c(O)cccc2N1CCCN1CCN(c2cccc(Cl)c2)CC1 |  | 585 | 516 |  |  |  |
| Nc1cccc(N2CCN(CCCN3C(=O)CCc4c(Cl)cccc43)CC2)c1 | 710 | 504 | 646 |  |  |  |
| COc1cccc2c1CCC(=O)N2CCCN1CCN(c2cc(Cl)cc(Cl)c2)CC1 |  | 363 | 310 | 168 | 133 |  |
| Cc1cccc(N2CCN(CCCOc3ccc4ccc(O)nc4c3)CC2)c1C |  | 311 | <956 |  |  |  |
| COc1cccc2c1CCC(=O)N2CCCN1CCN(c2cccc(N)c2)CC1 |  | 553 | <1380 |  |  |  |
| CC(=O)Nc1cccc(N2CCN(CCCN3C(=O)CCc4c(Cl)cccc43)CC2)c1 | 670 | 565 |  |  |  | Sleeping time [10]: <778 s |
| O=C1CCc2c(Cl)cccc2N1CCCN1CCN(c2cccc([N+](=O)[O-])c2)CC1 | 390 |  |  | 110 | 152 |  |
| CN(C)CCCN1c2ccccc2CCc2ccccc21 [IMIPRAMINE] |  |  |  | 290 | 177 | Time [11]: 122 s; Time [12]: 158 s; Time [13]: 160 s; Time [14]: <109 s; Time [15]: 198 s; Time [16]: 178 s |
